# Target: Neuromedin-U receptor 2 (Homo sapiens, UniProt Q9GZQ4)
# Assay: Agonist activity at human NMU2R transfected in HEK293 cells after 7 hrs by luciferase reporter gene assay
# Type: cell-based
# Conditions: read-out: EC50
# Outline: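 HEK-293 cells were stably co-transfected with a reporter gene construct and human NMU2R cDNA in pcDNA3.1(+), maintained under G418 selection at 37 °C in 5% CO2, then seeded and incubated overnight. Compounds were added at various concentrations for 7 h at 37 °C, followed by Bright-Glo luciferase read-out. Forskolin and NMU served as positive controls. EC50 was fitted by four-parameter logistic regression; means ± SEM of three independent experiments.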
# Sequence of Neuromedin-U receptor 2 (Q9GZQ4 whole entry): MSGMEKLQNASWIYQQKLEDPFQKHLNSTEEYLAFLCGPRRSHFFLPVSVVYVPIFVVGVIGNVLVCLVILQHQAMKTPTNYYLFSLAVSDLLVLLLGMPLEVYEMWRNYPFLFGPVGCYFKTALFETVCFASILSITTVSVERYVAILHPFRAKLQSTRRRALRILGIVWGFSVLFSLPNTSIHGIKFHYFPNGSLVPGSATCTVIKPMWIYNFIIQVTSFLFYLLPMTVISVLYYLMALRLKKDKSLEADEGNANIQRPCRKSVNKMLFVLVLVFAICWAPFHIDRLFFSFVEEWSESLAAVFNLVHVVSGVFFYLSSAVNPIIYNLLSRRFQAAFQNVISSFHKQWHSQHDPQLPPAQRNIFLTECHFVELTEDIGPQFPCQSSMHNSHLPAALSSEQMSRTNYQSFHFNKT
row,EC50 [µM],Compound
1,6.1,H-FRVDEEFQSPFASQSRGYFLFRPRN-NH2
2,1200,C[C@@H]1O[C@@H](OC[C@H]2O[C@@H](Oc3c(-c4ccc(O)c(O)c4)oc4cc(O)cc(O)c4c3=O)[C@H](O)[C@@H](O)[C@@H]2O)[C@H](O)[C@H](O)[C@H]1O [RUTIN]

row,Compound,EC50 [µM]
1,CNCC(O)c1ccc(O)cc1 (stereo not drawn) [OXEDRINE],6.6

# — ChEMBL document CHEMBL3351764, “Design, synthesis and biological activity of flavonoid derivatives as selective agonists for neuromedin U 2 receptor” (Bioorg Med Chem, 2014)
